Holding throughout (format): functional
Assay [1] deals with Calf thymus DNA. As to the kind of experiment: Binding constant to reduce by 50% the fluorescence of ethidium bromide bound to calf thymus DNA. Conditions: Bos taurus. Summed up: (§1)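 Competitive fluorometric displacement of ethidium bromide prebound to calf thymus DNA. The drug level that cuts ethidium fluorescence by 50% is found, and the binding constant is calculated from it.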

Assay [2] is filed under the species Bos taurus. Nature of the assay: Variation in melting temperature performed in BPE buffer at pH 7.1,using 10 uM drug and 20 uM calf thymus DNA (CT). Summed up: (§2)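 UV melting is monitored at 260 nm with a 1 °C/min heating ramp. BPE buffer is 6 mM Na2HPO4, 2 mM NaH2PO4 and 1 mM EDTA, pH 7.1. DNA is calf thymus or poly(dAdT)2 at 20 μM. ΔTm = Tm(complex) − Tm(DNA alone).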

For assay [3], the species on record is Bos taurus. As to the kind of experiment: Absorption spectral changes upon addition of 200 uM calf thymus DNA to drug solution at 20 uM in 1 mM Na cacodylate buffer at pH 7.0. Summed up:
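Read-out is UV-visible absorption of the drug before and after DNA addition. Hypochromism (H) and bathochromic shift (Δλ) are reported.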

The species named for assay [4] is Bos taurus. As to the kind of experiment: Variation in melting temperature performed in BPE buffer at pH 7.1,using 10 uM drug and 20 uM calf thymus poly (dAT). Summed up:
as §2

Assay [5] has as its system Calf thymus DNA. As to the kind of experiment: Binding constant to reduce by 50% the fluorescence of ethidium bromide bound to calf thymus DNA; No displacement of DNA-bound ethidium bromide at 50 uM. Conditions: Bos taurus. Summed up:
as §1

Structures are written as SMILES.

A word on the ΔTm: it is the shift of the melting midpoint relative to a reference.

Consider `Cc1cc2n(c(=O)c1CN)Cc1cc3ccc(OCCN4CCCCC4)cc3nc1-2`, for which, in assay [1], the K app x10e6 turned out to be 8.4 M⁻¹. Besides, the figures for the ΔTm in assay [2] and in assay [4] were 19.4 °C and 28.6 °C, respectively. Besides, the Bathochromic shift in assay [3] stood at 11 nm. The Hypochromic shift in assay [3] amounted to 38.6%.

Take `Cc1cc2n(c(=O)c1C(N)=O)Cc1cc3cc(OCCN4CCCCC4)ccc3nc1-2`: the K app x10e6 in assay [1] amounted to 0.29 M⁻¹. Also, in assay [2], the thermal shift (ΔTm) is 1.2 °C. In assay [3], the Bathochromic shift was found to be 9 nm and the Hypochromic shift was 33%. Moreover, the ΔTm in assay [4] was 5.8 °C.

Compound `Cc1cc2n(c(=O)c1CN)Cc1cc3cc(OCCN4CCCCC4)ccc3nc1-2` returned a K app x10e6 in assay [1] of 2.5 M⁻¹. Also, in assay [2], the ΔTm worked out at 13.6 °C. Further, in assay [3], the Bathochromic shift amounted to 9 nm and the Hypochromic shift amounted to 35.3%. In assay [4], the shift in melting temperature (ΔTm) was 19.8 °C.

Consider `Cc1cc2n(c(=O)c1C(N)=O)Cc1cc3ccccc3nc1-2`, for which, in assay [2], the ΔTm amounted to 0 °C. Besides, in assay [3], the Bathochromic shift is 0 nm and the Hypochromic shift is 2.7%. In addition, the ΔTm in assay [4] was determined as 0 °C. Moreover, the “K app x10e6” value in assay [5] is “No displacement of DNA-bound ethidium bromide at 50 uM”.

Compound `Cc1cc2n(c(=O)c1C(N)=O)Cc1cc3ccc(OCCN4CCCCC4)cc3nc1-2` displayed a K app x10e6 in assay [1] of 0.2 M⁻¹. Moreover, the ΔTm in assay [2] was found to be 4.6 °C. Further, in assay [3], the Bathochromic shift was found to be 8 nm and the Hypochromic shift came to 35.8%. Besides, the ΔTm in assay [4] was determined as 12.8 °C.

As for `Cc1cc2n(c(=O)c1CN)Cc1cc3ccccc3nc1-2`, the ΔTm in assay [2] was 1.9 °C. In assay [3], the Bathochromic shift worked out at 8 nm and the Hypochromic shift came to 33.1%. The ΔTm in assay [4] worked out at 3 °C. In addition, the “K app x10e6” value in assay [5] is “No displacement of DNA-bound ethidium bromide at 50 uM”.

For the origin of these results see ChEMBL document CHEMBL1135697, “Formaldehyde-induced DNA cross-link of indolizino[1,2-b]quinolines derived from the A-D rings of camptothecin” (J Med Chem, 2002).
